Assay results taken from article PMC7571300 (ACS Pharmacology & Translational Science, 2020).
Where two headings read alike, the source gives them in different places.

What was measured:
EV-D68 3C^pro [1] = biological target: T1, EV-D68 3C^pro (Enterovirus D68, UniProt A0A097BW19); experiment: biochemical
T1 sequence (A0A097BW19 1550-1732): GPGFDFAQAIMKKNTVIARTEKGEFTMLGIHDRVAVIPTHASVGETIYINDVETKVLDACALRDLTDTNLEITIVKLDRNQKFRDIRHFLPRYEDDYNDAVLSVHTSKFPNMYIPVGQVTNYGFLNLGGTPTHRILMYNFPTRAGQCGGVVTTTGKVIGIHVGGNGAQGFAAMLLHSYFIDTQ

EV-A71 2A^pro [2] = biological target: T2, EV-A71 2A^pro (Enterovirus A71, UniProt B9VUU3); experiment: FRET-based enzymatic assay; type: biochemical
T2 sequence (B9VUU3 863-1012): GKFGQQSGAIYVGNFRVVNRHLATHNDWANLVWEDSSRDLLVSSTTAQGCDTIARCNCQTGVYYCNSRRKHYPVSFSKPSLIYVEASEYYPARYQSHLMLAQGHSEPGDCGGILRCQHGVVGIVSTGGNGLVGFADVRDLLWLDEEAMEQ

SARS-CoV-2 M^pro [3] = biological target: T3, SARS-CoV-2 M^pro (Severe acute respiratory syndrome coronavirus 2, UniProt P0DTD1); experiment: Thermal shift binding assay; settings: for Tm change, SARS-CoV-2 M^pro: 4 mM DTT, 40 μM compound (shikonin 10 μM), 3 μM protease
EV-D68 2A^pro [4] = biological target: T4, EV-D68 2A^pro (Enterovirus D68, UniProt A0A097BW19); experiment: Thermal shift binding assay; settings: 4 mM DTT; 40 μM compound (shikonin 10 μM); 3 μM protease
T4 sequence (A0A097BW19 863-1009): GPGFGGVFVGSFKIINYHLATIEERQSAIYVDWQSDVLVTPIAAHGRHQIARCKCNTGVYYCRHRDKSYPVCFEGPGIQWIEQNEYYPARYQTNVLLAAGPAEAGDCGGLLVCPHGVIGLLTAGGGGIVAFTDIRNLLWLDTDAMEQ
Procedure, shortened: (§1)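 Codon-optimised 2Apro was expressed in E. coli from pET28b(+), from EV-A71/7D3 or EV-D68 US/KY/14–18953. Protease (3 μM) in 50 mM Tris pH 7.0, 150 mM NaCl, 10% glycerol, with or without 4 mM DTT, was preincubated with test compound or DMSO at 30 °C for 30 min. SYPRO orange (1×) was then added and fluorescence followed over 20–90 °C at 0.05 °C/s. Tm was taken as the transition mid log (Boltzmann model).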

EV-D68 3C^pro [5] = biological target: T1, EV-D68 3C^pro; experiment: Thermal shift binding assay; settings: for Tm change, EV-D68 3C^pro: 4 mM DTT, 40 μM compound (shikonin 10 μM), 3 μM protease
Procedure, shortened: (§2)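 3Cpro (EV-A71/7D3 or EV-D68 US/KY/14–18953; codon-optimised, pET28b(+), BL21(DE3), 0.5 mM IPTG at 18 °C for 24 h, Ni-NTA purified) was used at 3 μM. Buffer was 50 mM Tris pH 7.0, 150 mM NaCl, 1 mM EDTA, 10% glycerol, with or without 4 mM DTT. Protease was preincubated with test compound or DMSO (30 °C, 30 min), then SYPRO orange (1×) added and a 20–90 °C ramp (0.05 °C/s) run. Tm came from a Boltzmann fit.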

SARS-CoV-2 M^pro [6] = biological target: T3, SARS-CoV-2 M^pro; type: binding
in vitro = settings: human, CC50 (EV-A71 CPE assay conditions), RD cells, no virus, 37 °C, no MgCl2
EV-D68 2A^pro [7] = biological target: T4, EV-D68 2A^pro; experiment: FRET-based enzymatic assay; type: biochemical
EV-A71 2A^pro [8] = biological target: T2, EV-A71 2A^pro; experiment: Thermal shift binding assay; settings: 4 mM DTT; 40 μM compound (shikonin 10 μM); 3 μM protease
Procedure, shortened: as §1

EV-A71 3C^pro [9] = biological target: T5, EV-A71 3C^pro (Enterovirus A71, UniProt B9VUU3); experiment: Thermal shift binding assay; settings: 4 mM DTT; 40 μM compound (shikonin 10 μM); 3 μM protease
Procedure, shortened: as §2

EV-A71 3C^pro [10] = biological target: T5, EV-A71 3C^pro; experiment: FRET-based enzymatic assay; type: biochemical
SARS-CoV-2 PL^pro = SARS-CoV-2 PL^pro (Severe acute respiratory syndrome coronavirus 2, UniProt P0DTD1); experiment: Thermal shift binding assay; settings: 4 mM DTT; 40 μM compound (shikonin 10 μM); 3 μM protease
Procedure, shortened: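 SARS-CoV-2 PLpro (ORF1ab 1564–1876, strain WIV04) was expressed from pET28b(+) in BL21(DE3) (0.5 mM IPTG, 18 °C, 24 h), Ni-NTA purified and eluted with 300 mM imidazole. Protein (3 μM) in 50 mM HEPES pH 7.5, 0.01% Triton X-100, with or without 4 mM DTT, sat with test compound or DMSO for 30 min at 30 °C. SYPRO orange (1×) was added and a 20–90 °C ramp at 0.05 °C/s applied. Tm was from a Boltzmann fit.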

SARS-CoV-2 = settings: at 10 μM; cited from earlier work
[11] = EV-D68 3C^pro IC50, with 4 mM DTT
[12] = EV-A71 2A^pro IC50, with 4 mM DTT
[13] = EV-D68 2A^pro IC50, with 4 mM DTT
[14] = EV-A71 3C^pro IC50, with 4 mM DTT

SMILES | IC50 (EV-D68 3C^pro [1]; EV-D68 3C^pro IC50, no DTT) [µM] | IC50 (EV-D68 3C^pro [1]; [11]) [µM] | IC50 (EV-A71 2A^pro [2]; EV-A71 2A^pro IC50, no DTT) [µM] | IC50 (EV-A71 2A^pro [2]; [12]) [µM] | Tm change, SARS-CoV-2 M^pro (SARS-CoV-2 M^pro [3]) | Tm change, EV-D68 2A^pro (EV-D68 2A^pro [4]) | Tm change, EV-D68 3C^pro (EV-D68 3C^pro [5]) | Ligand binding to M^pro dimer (SARS-CoV-2 M^pro [6]; with 4 mM DTT, 10-40 μM drug) | Ligands bound per M^pro dimer (SARS-CoV-2 M^pro [6]; without DTT, 10-40 μM drug) | CC50 (in vitro) [µM] | IC50 (EV-D68 2A^pro [7]; EV-D68 2A^pro IC50, no DTT) [µM] | IC50 (EV-D68 2A^pro [7]; [13]) [µM] | Tm change, EV-A71 2A^pro (EV-A71 2A^pro [8]) | Tm change, EV-A71 3C^pro (EV-A71 3C^pro [9]) | IC50 (EV-A71 3C^pro [10]; EV-A71 3C^pro IC50, no DTT) [µM] | IC50 (EV-A71 3C^pro [10]; [14]) [µM] | Tm change, SARS-CoV-2 PL^pro (SARS-CoV-2 PL^pro) | Reduction of viral replication, viral titer reduction assay (SARS-CoV-2) | other results
CC(C)=CC[C@@H](O)C1=CC(=O)c2c(O)ccc(O)c2C1=O [shikonin] | 1.2 ± 0.7 | > 60 | 36 ± 20.5 | > 60 | no Tm change | no Tm change | no Tm change | completely disrupted | up to four ligands per dimer | 0.8 | 37 ± 14.2 | > 60 | no Tm change | no Tm change | 0.5 ± 0.2 | > 60 | no Tm change |  | 
CCN(CC)C(=S)SSC(=S)N(CC)CC [disulfiram] | 0.6 ± 0.1 | > 60 | 11.8 ± 2.1 | > 60 | no Tm change | no Tm change | no Tm change | completely disrupted | up to three | 8.3 | 3.5 ± 0.5 | > 60 | no Tm change | no Tm change | 1 ± 0.6 | > 60 | no Tm change | ~30% | 
CCCCCCNC(=O)n1cc(F)c(=O)[nH]c1=O [carmofur] | 0.3 | > 60 | 12.9 ± 4.5 | > 60 | no Tm change | no Tm change | no Tm change | moderate binding | up to three ligands per dimer | 47.2 | 6.4 ± 1.3 | > 60 | no Tm change | no Tm change | 0.4 ± 0.2 | > 60 | no Tm change | no significant antiviral effect | Tm increase, SARS-CoV-2 M^pro (SARS-CoV-2 M^pro [3]; absence of DTT, 40 μM compound): 4.76 °C; Tm increase, EV-D68 3C^pro (EV-D68 3C^pro [5]; absence of DTT, 40 μM compound): 0.87 °C
CCC[C@H](NC(=O)[C@@H]1[C@H]2CCC[C@H]2CN1C(=O)[C@@H](NC(=O)[C@@H](NC(=O)c1cnccn1)C1CCCCC1)C(C)(C)C)C(=O)C(=O)NC1CC1 [telaprevir] |  |  | 1.8 ± 0.9 | 1.3 |  | increased the Tm |  |  |  |  | 0.1 |  | increased the Tm |  |  |  |  |  | 
O=c1sn(-c2cccc3ccccc23)c(=O)n1Cc1ccccc1 [tideglusib] | 0.6 ± 0.3 | > 60 | 3.4 ± 2.9 | > 60 | no Tm change | no Tm change | no Tm change | did not bind | did not bind | 16.6 | 1.3 ± 0.7 | > 60 | no Tm change | no Tm change | 1.2 ± 0.1 | > 60 | no Tm change | no significant antiviral effect | 
O=c1c2ccccc2[se]n1-c1ccccc1 [ebselen] | 0.1 | > 60 | 5.9 ± 1.1 | > 60 | no Tm change | no Tm change | no Tm change |  |  | 17 | 3.6 ± 1 | > 60 | no Tm change | no Tm change | 1.2 ± 0.7 | > 60 | no Tm change |  | Ligand binding to M^pro dimer (SARS-CoV-2 M^pro [6]): completely disrupted; Ligands bound per M^pro dimer (SARS-CoV-2 M^pro [6]): four
